# Assay outcomes: PubChem, several laboratories
# Most compounds without a hit are left out; they make up all but 4% or so of the library.
# KCNQ1 pot – human KCNQ1 channel potentiation or activation. B-score at 10 µM. 310,000 tested, 0.35% active. CHO-K1 KCNQ1, thallium flux FluxOR fluorescence; hits give high values;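 active = fluorescence ratio B-score, a plate-corrected score, at least three library SD, with initial intensity B-score within 5 SD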
#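 Material: CHO-K1 cells stably expressing KCNQ1. Medium: assay buffer for compound exposure, DMSO matched across wells. Reagent: K+/Tl+ depolarizing stimulus. Compound dosing: single-concentration screen. Times: 37 °C overnight plating, 90-min dark dye load, 20-min compound pretreatment. Technique: FluxOR Tl+ flux fluorescence.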
# KCNQ1 block – inhibitors of human KCNQ1 potassium channel; CHO-K1 KCNQ1, FluxOR thallium flux fluorescence; hits give high values; B-score at 10 µM; 310,000 tested, 1.3% active; AID 2642;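 active = compounds whose thallium flux B-score, printed positive for inhibition, exceeds three library SD while starting fluorescence stays within three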;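 also: channel opened by potassium depolarization with thallium stimulus after 20 min compound exposure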
# hERG protect – hERG (human) protection from proarrhythmic block | Q12809 | CHO-hERG, FluxOR thallium flux, dofetilide IC70 present | activation (rescue from dofetilide block), less the hit threshold, % at 10 µM | 310,000 tested, 0.51% active;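 active = activation above the mean of controls blocked by dofetilide plus 5 SD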;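 also: thallium influx through hERG after potassium depolarization seen as dye fluorescence rise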
# KCNK3 block – human KCNK3 channel inhibition, primary screen; AID 602410; CHO-KCNK3 thallium flux, FluxOR fluorescence; hits give low values; O14649; B-score at 10 µM; 340,000 tested, 0.84% active;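 active = B-score under library mean minus 4 SD, starting fluorescence ratio at most library mean plus 5 SD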;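 also: more negative B-score means stronger inhibition of thallium flux through KCNK3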
# KCNK9 inh – inhibitors of human KCNK9 two-pore domain potassium channel; Q9NPC2; HEK293 KCNK9, FluxOR thallium flux fluorescence; hits give low values; B-score at 10 µM; 310,000 tested, 1.2% active; AID 488922;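 active = ratio B-score over 3 SD below the library mean, with starting fluorescence within 5 SD of its mean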;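 also: negative B-score means less thallium flux so channel inhibition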
# Target sequence (Q9NPC2 whole entry, looked up, the tested form may be a part): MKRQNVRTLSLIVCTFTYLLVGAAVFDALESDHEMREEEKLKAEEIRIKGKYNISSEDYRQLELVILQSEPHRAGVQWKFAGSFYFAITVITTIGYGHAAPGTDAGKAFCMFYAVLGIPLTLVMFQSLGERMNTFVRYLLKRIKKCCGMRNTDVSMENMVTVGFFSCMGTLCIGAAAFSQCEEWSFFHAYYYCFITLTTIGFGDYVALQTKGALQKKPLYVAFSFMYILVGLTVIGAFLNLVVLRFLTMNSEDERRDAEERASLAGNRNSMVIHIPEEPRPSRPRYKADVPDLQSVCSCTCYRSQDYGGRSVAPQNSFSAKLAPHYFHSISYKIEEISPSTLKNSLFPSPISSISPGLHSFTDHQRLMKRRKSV
# PHOSPHO1 block – PHOSPHO1 (human) inhibition | inhibition, % at 13.3 µM | 290,000 tested, 1.1% active | AID 1565 | recombinant PHOSPHO1, absorbance phosphatase assay | Q8TCT1; in the data active = inhibition above about 60%
# Target sequence (Q8TCT1 whole entry, looked up): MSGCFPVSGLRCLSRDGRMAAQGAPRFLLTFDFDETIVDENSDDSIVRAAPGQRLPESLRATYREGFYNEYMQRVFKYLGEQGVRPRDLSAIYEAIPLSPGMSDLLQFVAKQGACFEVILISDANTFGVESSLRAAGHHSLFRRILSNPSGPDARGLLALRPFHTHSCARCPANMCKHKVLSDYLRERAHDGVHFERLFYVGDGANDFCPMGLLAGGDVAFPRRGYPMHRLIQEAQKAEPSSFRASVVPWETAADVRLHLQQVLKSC
# KCNK9 block conf – confirmation of human KCNK9 potassium channel inhibitors. shares compounds with KCNK9 inh. HEK293 KCNK9 cells, FluxOR thallium flux fluorescence. inhibition, % at 10 µM. 4,900 tested, 43% active;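 active = thallium signal inhibited by more than 5 SD of the compound-free buffer control wells, on both duplicate plates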;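 also: 0% = assay buffer control wells without compound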
# Kir21 sel – mouse Kir2.1 off-target activity of KCNK9 modulators; 4,900 tested, 4% active; inhibition, % at 10 µM; Kir2.1 cells, FluxOR thallium flux fluorescence; shares compounds with KCNK9 inh;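 active = thallium signal drop more than 5 SD beyond the mean of the no-compound control wells, seen in both duplicate plates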;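 also: signal is fluorescence rise after thallium addition divided by baseline fluorescence; plate controls were assay buffer only for no effect and full block by chlorpromazine control for full effect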
# KCNK9 uninduced – second check of KCNK9 modulator effects in non-induced HEK293 cells; shares compounds with KCNK9 inh; FluxOR thallium flux; inhibition, % at 10 µM; 4,900 tested, 40% active; AID 492997;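 active = thallium signal drop beyond 5 SD of the untreated control mean, on both duplicate plates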;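 also: plate controls were buffer only IC0 wells for no effect and SID17386958 at its maximal inhibitory level for full effect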
# KCNK3 inh conf – confirmation of human KCNK3 two-pore domain potassium channel inhibitors; shares compounds with KCNK3 block; CHO-KCNK3 thallium flux, FluxOR fluorescence; 0% buffer, 100% carvedilol maximal block; ratio percent of control, % at 10 µM; 2,400 tested, 99% active;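 active = ratio percent of control, averaged over triplicates, above buffer control mean plus 5 SD, cut at about 64% in these data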;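 also: ratio is the fluorescence rise from min to max over baseline after thallium stimulus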
# KCNK3 noninduced – counter-screen for KCNK3 inhibitors: effect in non-induced cells; 2,400 tested, 40% active; thallium flux ratio (lower = more inhibition) at 10 µM; shares compounds with KCNK3 block; non-induced KCNK3 parental cells, FluxOR thallium flux; hits give low values;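 active = thallium flux ratio, averaged over three wells, more than 5 SD below the buffer control mean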;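 also: host cells are CHO cells without KCNK3 induction; ratio is peak minus trough fluorescence over baseline then normalized to buffer controls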
# The depositor's hits bear a star; i = inactive; . = no result given.
SMILES,KCNQ1 pot,KCNQ1 block,hERG protect,KCNK3 block,KCNK9 inh,PHOSPHO1 block,KCNK3 inh conf,KCNK3 noninduced,others
Cc1nc2ccccc2c(=O)n1/N=C/c1cc(Br)cc(Br)c1O,i,i,-4,i,i,.,.,.,
Cc1ccc2c(CN3CC=C(c4ccccc4)CC3)cc(=O)oc2c1C,i,i,-13,i,i,-24,.,.,KCNK9 block conf=i;Kir21 sel=i;KCNK9 uninduced=i
COC(=O)C(C)NC(=S)N1CC2C[C@@H](C1)Cn1c2cccc1=O (stereo not given in full),i,i,0,i,i,.,.,.,
O=C1CN=C(c2cccc(Br)c2)c2cc(Br)ccc2N1,i,i,-3,i,i,28,.,.,
CCOc1ccc(N2C(=O)/C(=C\c3cccs3)C(=O)NC2=S)cc1,i,i,-12,.,i,-78,.,.,
COc1ccc(C2=NCC(=O)N(CC(=O)NCc3ccco3)c3sc4c(c32)CCCC4)cc1,i,i,-6,-8.9*,i,16,104*,i,
CC(C)CNP(=S)(c1ccccc1)C(C)(C)C (stereo not given),i,i,-7,i,i,20,.,.,
Clc1ccc(CCC(Cn2ccnc2)Sc2c(Cl)cccc2Cl)cc1 (stereo not given),.,.,.,-14*,.,.,120*,0.15*,
CC(C)CCNC(=O)c1cc(C(=O)c2cc(Br)ccc2O)cn(CCC(C)C)c1=O,i,i,-8,-11*,i,9,103*,i,
Cc1ccc(CN2CCCN(Cc3ccccc3C)S2(=O)=O)cc1,i,i,4,-10*,-6.8*,38,121*,i,
O=C(COc1ccc(S(=O)(=O)N2CCOCC2)cc1)N1CCN(Cc2ccc3c(c2)OCO3)CC1,i,i,-9,i,i,5,.,.,
COc1ccc(N=Cc2c(O)n(Cc3ccccc3)c(=S)[nH]c2=O)c(OC)c1,i,6*,-15,-8.7*,i,19,151*,i,
O=[N+]([O-])c1ccc(C(c2ccc([N+](=O)[O-])cc2)c2ccc([N+](=O)[O-])cc2)cc1,.,.,.,i,.,.,.,.,
CCOc1ccccc1N1C(=O)NC(=O)/C(=C/c2ccc3c4c(cccc24)CC3)C1=O,i,i,-3,i,i,0,.,.,
CC(C)n1c(=O)c(C=Nc2cccc([N+](=O)[O-])c2)c(O)n(CCc2ccccc2)c1=O,i,i,-7,i,i,-9,.,.,KCNK9 block conf=i;Kir21 sel=i;KCNK9 uninduced=i
C(=NC12CN3CN(CN(C3)C1)C2)c1cccs1,i,i,-5,i,i,45,.,.,
Clc1ccc(C(Cn2ccnc2)OCc2csc3c(Cl)cccc23)c(Cl)c1 (stereo not given),.,.,.,-12*,.,.,105*,0.16*,
O=C(c1ccc(Cl)cc1)C1CCCN(Cc2ccc3ncccc3c2)C1 (stereo not given),i,i,-28,i,i,-3,.,.,KCNK9 block conf=i;Kir21 sel=i;KCNK9 uninduced=i
COc1ccc(C(O)(c2ccccc2)c2ccncc2)cc1 (stereo not given),.,.,.,i,.,.,.,.,
Clc1ccc(Cn2ccnc2)cn1,i,i,-11,i,i,35,.,.,
O=C(CN1CC=C(c2ccccc2)CC1)NC(=O)NC1CCCCC1,i,i,-9,i,i,-4,.,.,KCNK9 block conf=i;Kir21 sel=i;KCNK9 uninduced=i
CCN1CCN(Cc2ccc(C)cc2)CC1,i,i,-4,i,i,25,.,.,
CCN(CC)S(=O)(=O)c1cccc(N=Nc2c(O)n(CC)c(=S)n(CC)c2=O)c1,i,i,-20,-12*,-6.8*,-7,117*,i,
Cn1c(O)c(N=Nc2cccc(S(=O)(=O)N3CCOCC3)c2)c(=O)n(C)c1=O,i,i,-1,i,i,-1,.,.,
COc1ccc(-n2c(C)nc3cc(C(=O)N4CCC5(CC4)OCCO5)ccc32)cc1,i,i,-7,i,i,48,.,.,
SMILES,KCNQ1 pot,KCNQ1 block,hERG protect,KCNK3 block,KCNK9 inh,PHOSPHO1 block,KCNK3 inh conf,KCNK3 noninduced,others
CN1CCc2c(C#N)c(Cl)nc(Cl)c2C1,i,i,-12,i,i,3,.,.,
Nc1ccc(CCN2CCN(c3cccc(C(F)(F)F)c3)CC2)cc1,i,i,-5,i,i,.,.,.,KCNK9 block conf=i;Kir21 sel=i;KCNK9 uninduced=i
CCN(CC)C(=O)c1ccc(NC(=O)Nc2ccccc2F)cc1,i,i,-9,-9.1*,i,7,85*,0.16*,
O=C(NCc1ccccc1)c1cccn(Cc2ccccc2)c1=O,i,i,-12,-9.8*,i,-6,108*,i,
CC(C)(C)NC(=O)NC(=O)CN1CC=C(c2ccccc2)CC1,i,i,-9,i,i,20,.,.,KCNK9 block conf=i;Kir21 sel=i;KCNK9 uninduced=i
CCCCn1c(=O)c(C(=O)Nc2ccccn2)c(O)c2ccccc21,i,7*,-4,-8.7*,i,34,104*,0.14*,
C[n+]1c(-c2ccccc2)cc(-c2ccc(Cl)cc2)cc1-c1ccccc1,i,i,-23,i,i,11,.,.,
NCC(O)c1cc(O)c(O)cc1F (stereo not given),.,.,.,i,.,.,.,.,
CCCNS(=O)(=O)c1ccc(OCC(=O)N2CCN(Cc3ccccc3)CC2)cc1,i,i,2,i,i,-10,.,.,
CNC(=O)c1cccn(Cc2ccc(C(F)(F)F)cc2)c1=O,i,i,-2,i,i,-20,.,.,
CC(C)CCNC(=O)c1cc(C(=O)c2cc(F)ccc2O)cn(CCC(C)C)c1=O,i,i,-6,i,i,-14,.,.,
CC(C)n1c(=O)c(C=Nc2ccc(S(N)(=O)=O)cc2)c(O)n(Cc2ccco2)c1=O,i,i,4,i,i,9,.,.,
